Measurements as given in ChEMBL document CHEMBL4152188, “Design, synthesis and biological evaluation of C(4) substituted monobactams as antibacterial agents against multidrug-resistant Gram-negative bacteria” (Eur J Med Chem, 2018).
In brackets after ≈: the same amount, converted by molar mass.

How the values were obtained:
Type in all cases: functional
Escherichia coli [1] = assay: Antibacterial activity against extended-spectrum beta-lactamase producing Escherichia coli isolate 212648 after 18 hrs by CLSI broth microdilution method; details: isolate 212648, 18 h
Escherichia coli [2] = assay: Antibacterial activity against Escherichia coli isolate 210737 after 18 hrs by CLSI broth microdilution method; details: isolate 210737, 18 h
Escherichia coli [3] = assay: Antibacterial activity against extended-spectrum beta-lactamase producing Escherichia coli isolate 208687 after 18 hrs by CLSI broth microdilution method; details: isolate 208687, 18 h
Escherichia coli [4] = assay: Antibacterial activity against extended-spectrum beta-lactamase producing Escherichia coli isolate 208687 after 18 hrs in presence of BPL by CLSI broth microdilution method; details: isolate 208687, 18 h
Method in brief: (§1)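 CLSI broth microdilution against clinical isolates (ESBL E. coli, KPC-2 MDR K. pneumoniae, IMP-4 MDR P. aeruginosa; five per species). Iron limitation: Mueller-Hinton broth supplemented with 16 mg/liter 2,2'-bipyridyl to complex iron and induce iron uptake systems. Read-out: MIC.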

Escherichia coli [5] = assay: Antibacterial activity against Escherichia coli isolate 210737 after 18 hrs in presence of BPL by CLSI broth microdilution method; details: isolate 210737, 18 h; method in brief: as §1
Escherichia coli [6] = assay: Antibacterial activity against extended-spectrum beta-lactamase producing Escherichia coli isolate 212648 after 18 hrs in presence of BPL by CLSI broth microdilution method; details: isolate 212648, 18 h; method in brief: as §1
Escherichia coli [7] = assay: Antibacterial activity against extended-spectrum beta-lactamase producing Escherichia coli isolate 209285 after 18 hrs by CLSI broth microdilution method; details: isolate 209285, 18 h
Escherichia coli [8] = assay: Antibacterial activity against extended-spectrum beta-lactamase producing Escherichia coli isolate 209285 after 18 hrs in presence of BPL by CLSI broth microdilution method; details: isolate 209285, 18 h; method in brief: as §1
Escherichia coli [9] = assay: Antibacterial activity against extended-spectrum beta-lactamase producing Escherichia coli isolate 106342 after 18 hrs by CLSI broth microdilution method; details: isolate 106342, 18 h
Escherichia coli [10] = assay: Antibacterial activity against extended-spectrum beta-lactamase producing Escherichia coli isolate 106342 after 18 hrs in presence of BPL by CLSI broth microdilution method; details: isolate 106342, 18 h; method in brief: as §1
Escherichia coli [11] = assay: Selectivity index, ratio of MIC for against extended-spectrum beta-lactamase producing Escherichia coli isolate 106342 to MIC for extended-spectrum beta-lactamase producing Escherichia coli isolate 106342 in presence of BPL
Klebsiella pneumoniae [12] = assay: Antibacterial activity against KPC-2 producing Klebsiella pneumoniae isolate 212423 after 18 hrs by CLSI broth microdilution method; details: isolate 212423, 18 h
Klebsiella pneumoniae [13] = assay: Antibacterial activity against KPC-2 producing Klebsiella pneumoniae isolate 212423 after 18 hrs in presence of BPL by CLSI broth microdilution method; details: isolate 212423, 18 h; method in brief: as §1
Klebsiella pneumoniae [14] = assay: Antibacterial activity against KPC-2 producing Klebsiella pneumoniae isolate 209632 after 18 hrs by CLSI broth microdilution method; details: isolate 209632, 18 h
Klebsiella pneumoniae [15] = assay: Antibacterial activity against KPC-2 producing Klebsiella pneumoniae isolate 209632 after 18 hrs in presence of BPL by CLSI broth microdilution method; details: isolate 209632, 18 h; method in brief: as §1
Klebsiella pneumoniae [16] = assay: Antibacterial activity against KPC-2 producing Klebsiella pneumoniae isolate 209735 after 18 hrs by CLSI broth microdilution method; details: isolate 209735, 18 h
Klebsiella pneumoniae [17] = assay: Antibacterial activity against KPC-2 producing Klebsiella pneumoniae isolate 209735 after 18 hrs in presence of BPL by CLSI broth microdilution method; details: isolate 209735, 18 h; method in brief: as §1
Klebsiella pneumoniae [18] = assay: Antibacterial activity against KPC-2 producing Klebsiella pneumoniae isolate 212232 after 18 hrs by CLSI broth microdilution method; details: isolate 212232, 18 h
Klebsiella pneumoniae [19] = assay: Antibacterial activity against KPC-2 producing Klebsiella pneumoniae isolate 212232 after 18 hrs in presence of BPL by CLSI broth microdilution method; details: isolate 212232, 18 h; method in brief: as §1
Klebsiella pneumoniae [20] = assay: Antibacterial activity against KPC-2 producing Klebsiella pneumoniae isolate 212229 after 18 hrs by CLSI broth microdilution method; details: isolate 212229, 18 h
Klebsiella pneumoniae [21] = assay: Antibacterial activity against KPC-2 producing Klebsiella pneumoniae isolate 212229 after 18 hrs in presence of BPL by CLSI broth microdilution method; details: isolate 212229, 18 h; method in brief: as §1
Pseudomonas aeruginosa [22] = assay: Antibacterial activity against IMP-4 producing Pseudomonas aeruginosa isolate 212886 after 18 hrs by CLSI broth microdilution method; details: isolate 212886, 18 h
Pseudomonas aeruginosa [23] = assay: Antibacterial activity against IMP-4 producing Pseudomonas aeruginosa isolate 212886 after 18 hrs in presence of BPL by CLSI broth microdilution method; details: isolate 212886, 18 h; method in brief: as §1
Pseudomonas aeruginosa [24] = assay: Selectivity index, ratio of MIC for against IMP-4 producing Pseudomonas aeruginosa isolate 212886 to MIC for against IMP-4 producing Pseudomonas aeruginosa isolate 212886 in presence of BPL
Pseudomonas aeruginosa [25] = assay: Antibacterial activity against IMP-4 producing Pseudomonas aeruginosa isolate 209471 after 18 hrs by CLSI broth microdilution method; details: isolate 209471, 18 h
Pseudomonas aeruginosa [26] = assay: Antibacterial activity against IMP-4 producing Pseudomonas aeruginosa isolate 209471 after 18 hrs in presence of BPL by CLSI broth microdilution method; details: isolate 209471, 18 h; method in brief: as §1
Pseudomonas aeruginosa [27] = assay: Selectivity index, ratio of MIC for against IMP-4 producing Pseudomonas aeruginosa isolate 209471 to MIC for against IMP-4 producing Pseudomonas aeruginosa isolate 209471 in presence of BPL
Pseudomonas aeruginosa [28] = assay: Antibacterial activity against IMP-4 producing Pseudomonas aeruginosa isolate 208247 after 18 hrs by CLSI broth microdilution method; details: isolate 208247, 18 h
Pseudomonas aeruginosa [29] = assay: Antibacterial activity against IMP-4 producing Pseudomonas aeruginosa isolate 208247 after 18 hrs in presence of BPL by CLSI broth microdilution method; details: isolate 208247, 18 h; method in brief: as §1
Pseudomonas aeruginosa [30] = assay: Selectivity index, ratio of MIC for against IMP-4 producing Pseudomonas aeruginosa isolate 208247 to MIC for against IMP-4 producing Pseudomonas aeruginosa isolate 208247 in presence of BPL
Pseudomonas aeruginosa [31] = assay: Antibacterial activity against IMP-4 producing Pseudomonas aeruginosa isolate 209321 after 18 hrs by CLSI broth microdilution method; details: isolate 209321, 18 h
Pseudomonas aeruginosa [32] = assay: Antibacterial activity against IMP-4 producing Pseudomonas aeruginosa isolate 209321 after 18 hrs in presence of BPL by CLSI broth microdilution method; details: isolate 209321, 18 h; method in brief: as §1
Pseudomonas aeruginosa [33] = assay: Selectivity index, ratio of MIC for against IMP-4 producing Pseudomonas aeruginosa isolate 209321 to MIC for against IMP-4 producing Pseudomonas aeruginosa isolate 209321 in presence of BPL
Pseudomonas aeruginosa [34] = assay: Antibacterial activity against IMP-4 producing Pseudomonas aeruginosa isolate 207272 after 18 hrs by CLSI broth microdilution method; details: isolate 207272, 18 h
Pseudomonas aeruginosa [35] = assay: Antibacterial activity against IMP-4 producing Pseudomonas aeruginosa isolate 207272 after 18 hrs in presence of BPL by CLSI broth microdilution method; details: isolate 207272, 18 h; method in brief: as §1
Pseudomonas aeruginosa [36] = assay: Selectivity index, ratio of MIC for against IMP-4 producing Pseudomonas aeruginosa isolate 207272 to MIC for against IMP-4 producing Pseudomonas aeruginosa isolate 207272 in presence of BPL
Escherichia coli [37] = assay: Selectivity index, ratio of MIC for against extended-spectrum beta-lactamase producing Escherichia coli isolate 208687 to MIC for extended-spectrum beta-lactamase producing Escherichia coli isolate 208687 in presence of BPL
Escherichia coli [38] = assay: Selectivity index, ratio of MIC for against Escherichia coli isolate 210737 to MIC for Escherichia coli isolate 210737 in presence of BPL
Escherichia coli [39] = assay: Selectivity index, ratio of MIC for against extended-spectrum beta-lactamase producing Escherichia coli isolate 212648 to MIC for extended-spectrum beta-lactamase producing Escherichia coli isolate 212648 in presence of BPL
Escherichia coli [40] = assay: Selectivity index, ratio of MIC for against extended-spectrum beta-lactamase producing Escherichia coli isolate 209285 to MIC for extended-spectrum beta-lactamase producing Escherichia coli isolate 209285 in presence of BPL
Klebsiella pneumoniae [41] = assay: Selectivity index, ratio of MIC for against KPC-2 producing Klebsiella pneumoniae isolate 212423 to MIC for against KPC-2 producing Klebsiella pneumoniae isolate 212423 in presence of BPL
Klebsiella pneumoniae [42] = assay: Selectivity index, ratio of MIC for against KPC-2 producing Klebsiella pneumoniae isolate 209632 to MIC for against KPC-2 producing Klebsiella pneumoniae isolate 209632 in presence of BPL
Klebsiella pneumoniae [43] = assay: Selectivity index, ratio of MIC for against KPC-2 producing Klebsiella pneumoniae isolate 209735 to MIC for against KPC-2 producing Klebsiella pneumoniae isolate 209735 in presence of BPL
Klebsiella pneumoniae [44] = assay: Selectivity index, ratio of MIC for against KPC-2 producing Klebsiella pneumoniae isolate 212232 to MIC for against KPC-2 producing Klebsiella pneumoniae isolate 212232 in presence of BPL
Klebsiella pneumoniae [45] = assay: Selectivity index, ratio of MIC for against KPC-2 producing Klebsiella pneumoniae isolate 212229 to MIC for against KPC-2 producing Klebsiella pneumoniae isolate 212229 in presence of BPL

C#CC1[C@H](NC(=O)/C(=N\OC(c2cc(=O)c(O)cn2O)C(C)C)c2csc(N)n2)C(=O)N1S(=O)(=O)O (some centres undefined)
MIC (Escherichia coli [1]): > 64 µg/mL
MIC (Escherichia coli [2]): > 64 µg/mL
MIC (Escherichia coli [3]): > 64 µg/mL
MIC (Escherichia coli [4]): > 64 µg/mL
MIC (Escherichia coli [5]): > 64 µg/mL
MIC (Escherichia coli [6]): > 64 µg/mL
MIC (Escherichia coli [7]): > 64 µg/mL
MIC (Escherichia coli [8]): > 64 µg/mL
MIC (Escherichia coli [9]): 64 µg/mL (≈ 118 µM)
MIC (Escherichia coli [10]): 64 µg/mL
Selectivity Index (Escherichia coli [11]): 1
MIC (Klebsiella pneumoniae [12]): > 64 µg/mL
MIC (Klebsiella pneumoniae [13]): > 64 µg/mL
MIC (Klebsiella pneumoniae [14]): > 64 µg/mL
MIC (Klebsiella pneumoniae [15]): > 64 µg/mL
MIC (Klebsiella pneumoniae [16]): > 64 µg/mL
MIC (Klebsiella pneumoniae [17]): > 64 µg/mL
MIC (Klebsiella pneumoniae [18]): > 64 µg/mL
MIC (Klebsiella pneumoniae [19]): > 64 µg/mL
MIC (Klebsiella pneumoniae [20]): > 64 µg/mL
MIC (Klebsiella pneumoniae [21]): > 64 µg/mL
MIC (Pseudomonas aeruginosa [22]): > 64 µg/mL
MIC (Pseudomonas aeruginosa [23]): > 64 µg/mL
Selectivity Index (Pseudomonas aeruginosa [24]): 1 - 2
MIC (Pseudomonas aeruginosa [25]): > 64 µg/mL
MIC (Pseudomonas aeruginosa [26]): > 64 µg/mL
Selectivity Index (Pseudomonas aeruginosa [27]): 1 - 2
MIC (Pseudomonas aeruginosa [28]): 64 µg/mL (≈ 118 µM)
MIC (Pseudomonas aeruginosa [29]): 32 µg/mL
Selectivity Index (Pseudomonas aeruginosa [30]): 2
MIC (Pseudomonas aeruginosa [31]): 64 µg/mL (≈ 118 µM)
MIC (Pseudomonas aeruginosa [32]): 64 µg/mL
Selectivity Index (Pseudomonas aeruginosa [33]): 1
MIC (Pseudomonas aeruginosa [34]): > 64 µg/mL
MIC (Pseudomonas aeruginosa [35]): > 64 µg/mL
Selectivity Index (Pseudomonas aeruginosa [36]): 1 - 2

CC(C)C(O/N=C(\C(=O)N[C@@H]1C(=O)N(S(=O)(=O)O)[C@@H]1CN1CCNCC1)c1csc(N)n1)c1cc(=O)c(O)cn1O (some centres undefined)
MIC (Escherichia coli [1]): 2 µg/mL (≈ 3.25 µM)
Selectivity Index (Escherichia coli [37]): 2
MIC (Escherichia coli [2]): 1 µg/mL (≈ 1.63 µM)
MIC (Escherichia coli [3]): 2 µg/mL (≈ 3.25 µM)
MIC (Escherichia coli [4]): 1 µg/mL
MIC (Escherichia coli [5]): 1 µg/mL
Selectivity Index (Escherichia coli [38]): 1
MIC (Escherichia coli [6]): 0.5 µg/mL
Selectivity Index (Escherichia coli [39]): 4
MIC (Escherichia coli [7]): 2 µg/mL (≈ 3.25 µM)
MIC (Escherichia coli [8]): 0.5 µg/mL
Selectivity Index (Escherichia coli [40]): 4
MIC (Escherichia coli [9]): 2 µg/mL (≈ 3.25 µM)
MIC (Escherichia coli [10]): 1 µg/mL
Selectivity Index (Escherichia coli [11]): 2
MIC (Klebsiella pneumoniae [12]): 4 µg/mL (≈ 6.51 µM)
MIC (Klebsiella pneumoniae [13]): 2 µg/mL
Selectivity Index (Klebsiella pneumoniae [41]): 2
MIC (Klebsiella pneumoniae [14]): > 64 µg/mL
MIC (Klebsiella pneumoniae [15]): > 64 µg/mL
Selectivity Index (Klebsiella pneumoniae [42]): 1 - 8
MIC (Klebsiella pneumoniae [16]): > 64 µg/mL
MIC (Klebsiella pneumoniae [17]): > 64 µg/mL
Selectivity Index (Klebsiella pneumoniae [43]): 1 - 8
MIC (Klebsiella pneumoniae [18]): 4 µg/mL (≈ 6.51 µM)
MIC (Klebsiella pneumoniae [19]): 0.5 µg/mL
Selectivity Index (Klebsiella pneumoniae [44]): 8
MIC (Klebsiella pneumoniae [20]): 2 µg/mL (≈ 3.25 µM)
MIC (Klebsiella pneumoniae [21]): 2 µg/mL
Selectivity Index (Klebsiella pneumoniae [45]): 1
MIC (Pseudomonas aeruginosa [22]): > 64 µg/mL
MIC (Pseudomonas aeruginosa [23]): > 64 µg/mL
MIC (Pseudomonas aeruginosa [25]): 64 µg/mL (≈ 104 µM)
MIC (Pseudomonas aeruginosa [26]): 64 µg/mL
Selectivity Index (Pseudomonas aeruginosa [27]): 1
MIC (Pseudomonas aeruginosa [28]): > 64 µg/mL
MIC (Pseudomonas aeruginosa [29]): > 64 µg/mL
MIC (Pseudomonas aeruginosa [31]): 32 µg/mL (≈ 52.1 µM)
MIC (Pseudomonas aeruginosa [32]): 32 µg/mL
Selectivity Index (Pseudomonas aeruginosa [33]): 1
MIC (Pseudomonas aeruginosa [34]): 64 µg/mL (≈ 104 µM)
MIC (Pseudomonas aeruginosa [35]): 64 µg/mL
Selectivity Index (Pseudomonas aeruginosa [36]): 1
